Casp6 inh = inhibitors of human caspase-6. inhibition, % at 12.5 µM. 350,000 compounds, 0.53% hits. purified caspase-6, Z-VEID-R110 cleavage fluorescence. P55212;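 active = mean inhibition across replicates at least about 35%, with every replicate also reaching that limit, limit read from the data; inconclusive = only one of the two criteria met; inactive = neither criterion met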;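 note: 0% = median of neutral control wells and 100% = no fluorescence left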
Target sequence (P55212 24-179 limits assumed): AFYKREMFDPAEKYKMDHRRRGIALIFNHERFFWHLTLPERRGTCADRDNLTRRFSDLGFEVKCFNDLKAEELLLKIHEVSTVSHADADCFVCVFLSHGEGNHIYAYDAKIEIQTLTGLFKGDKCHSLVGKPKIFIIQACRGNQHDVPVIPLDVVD
Target sequence (P55212 194-293 limits assumed): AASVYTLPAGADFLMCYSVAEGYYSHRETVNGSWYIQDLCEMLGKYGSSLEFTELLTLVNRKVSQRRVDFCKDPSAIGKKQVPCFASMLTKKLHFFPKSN
esBAF inh = blocks esBAF chromatin remodeling in mouse ES cells | Bmi1-luciferase knock-in reporter, 24 h; 100% = twice the neutral-well signal | reporter increase, % at 12.5 µM | 350,000 compounds, 2% hits | AID 602393; in the data active = activation above about 40%; inconclusive = no clear call, values can overlap the other calls;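 note: 0% = median of the plate's neutral control wells and 100% = double that signal; a rise in the Bmi1 reporter signal indicates esBAF inhibition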
Wnt act = activates Wnt/beta-catenin signaling in a reporter cell assay. activator, plate reader. activation, % at 9.35 µM. 300,000 compounds, 1.2% hits. AID 743398; in the data active = activation above about 30%, passing the limit was not always enough; inconclusive = no clear call, values can overlap the other calls;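 note: 0% = neutral control wells and 100% = positive control wells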
XiGFP reactiv = activators of X-chromosome reactivation in mouse fibroblasts. 360,000 compounds, 0.055% hits. activation, % at 7.58 µM. XiGFP mouse fibroblasts, % GFP-positive cells imaging, 3 d; cells co-treated with 5-aza-dC sensitizer; scaled so ellipticine positive control = 100%;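 active = mean normalized replicate activation at least 10% and every replicate at or above 10%; inconclusive = only one of the two criteria met; inactive = mean below 10% and not all replicates reach 10%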;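 note: 0% = median of on-plate neutral control wells and 100% = ellipticine 6 µM median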
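System: 68-5-11 XiGFP fibroblast line | Buffer or medium: DMEM containing 5-aza-dC | Compound: Single point | Times: Compounds 3 days, fix/stain 15 min at room temperature | Benchmarks: Positive control ellipticine, 6 µM final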
MITF act = MITF TRPM1 promoter activation in melanoma cells | SK-MEL-5 TRPM1-promoter luciferase, 24 h; % of positive control, neutral wells = 0 | activation, % at 12.5 µM | 300,000 compounds, 0.75% hits | AID 588334;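 active = mean activation of at least 80% with every replicate also reaching 80%; inconclusive = mean reaches 80% but some replicate falls short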;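 note: 0% = neutral control wells and 100% = parthenolide positive control wells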
NSD2 HMT inh = NSD2 (human) methyltransferase inhibition; inhibition, % at 12.5 µM; NSD2 peptide methylation, AlphaScreen, 120 min; O96028; 310,000 compounds, 0.54% hits; in the data active = inhibition above about 50%
Active calls of the source: *; ? = inconclusive; . = not tested or not shown. The list is not random: actives were taken first. Their share in the collection is about 3%.

SMILES	Casp6 inh	esBAF inh	Wnt act	XiGFP reactiv	MITF act	NSD2 HMT inh
CC(C)NC(=O)Nc1cccc2c1O[C@@H](CN(C)S(C)(=O)=O)[C@H](C)CN(C)C2=O	.	.	.	0.0	.	.
COc1cccc(C(N)=O)c1	.	-6.1	-1.2	.	.	.
Cc1cccc(N=O)n1	4.7	.	-1.8	0.0	.	.
CCNC(=O)CSc1nc(-c2ccc(F)cc2)cs1	-0.1	.	16.6	0.2	34.8	-2.0
c1ccc(OCCNc2ccn3nc(-c4ccco4)cc3n2)cc1	5.1	48.3*	-1.2	0.0	.	0.4
Cc1ccc(S(=O)(=O)N(C)C[C@H]2Oc3cc(C#Cc4ccncc4)ccc3S(=O)(=O)N([C@@H](C)CO)C[C@H]2C)cc1	-1.6	-0.3	.	.	.	.
Nc1nc(N)c(N=O)c(OCC2CCCCC2)n1	-9.2	42.3*	-0.1	0.3	-13.0	.
O=C1/C(=C\c2ccc(Br)o2)Cc2ccccc21	.	6.3	41.3*	0.0	12.1	2.1
COc1ccccc1CNC(=O)C[C@H]1CC[C@@H]2[C@H](COC[C@H](O)CN2C(=O)Nc2ccc(Cl)cc2)O1	0.0	43.2*	.	0.0	.	.
COc1ccc(NC(=O)N(C)C[C@@H]2OCCCC[C@@H](C)Oc3ccc(NS(=O)(=O)c4ccccc4)cc3C(=O)N([C@H](C)CO)C[C@H]2C)cc1	1.4	6.0	.	0.2	.	.
O=c1nc2c(O)cccn2c2c1c(=O)[nH]c1ccccc12	19.3	.	0.0	-0.1	0.0	2.9
Cc1nc2ccc(NC(=O)Cc3ccccc3F)cc2s1	-2.3	.	-1.1	0.3	120.6*	-2.3
Cc1ccc2nc(NC(=O)CS(=O)(=O)Cc3ccccc3)sc2c1	-5.2	5.7	40.1*	0.0	16.1	1.5
CCOc1ccc(NC(=O)CCS(=O)(=O)c2ccc(Br)cc2)cc1	65.6*	-3.5	0.3	0.0	-0.9	0.0
CO[C@@H]1CC[C@H]2CCN(C)C(=O)CCCN(C)C(=O)c3cccc(C#N)c3OC[C@@H]1O2	6.7	-4.4	.	0.1	.	.
COc1ccc(C#Cc2cnc3c(c2)C(=O)N([C@H](C)CO)C[C@@H](C)[C@@H](CN(C)CC2CC2)O3)cc1	.	.	.	1.2	.	.
CC(=O)c1ccc(NC(=O)c2noc3c2CCCCC3)cc1	.	-1.9	.	.	88.5*	-1.9
NS(=O)(=O)OCC1CCCCC1	-2.4	-2.9	-0.9	0.0	-4.2	.
Cc1ccc(N/N=C2/CCCNC2=O)cc1	.	-0.2	1.0	.	.	22.5
COc1ccc2c3c([nH]c2c1)[C@@H](CO)N(C(=O)C1CC1)CC31CCN(C)CC1	0.7	.	.	0.3	.	.
CN1c2ccccc2-c2nc3ccccc3n2C1c1cccs1 (centres undefined)	4.1	.	7.5	0.2	3.8	-11.4
CN1CCN(C(=O)C[C@@H]2C[C@@H]3c4cc(NC(=O)Nc5ccc(C(F)(F)F)cc5)ccc4O[C@@H]3[C@@H](CO)O2)CC1	7.0	4.0	.	0.0	.	.
O=C(Oc1cccc2cccnc12)c1cccc(-n2cnnn2)c1	.	2.9	76.7*	.	9.0	-7.0
O=C(O)C1=C[C@@H](c2ccc(C(F)(F)F)cc2)C[C@@H](OCCCCO)O1	8.4	0.9	-1.7	0.0	2.4	.
CC(C)(C)C(=O)/C=C(N)/C=C/c1ccccc1	.	56.6*	.	.	73.6	1.3
SMILES	Casp6 inh	esBAF inh	Wnt act	XiGFP reactiv	MITF act	NSD2 HMT inh
COc1ccccc1C(=O)Nc1nnc(-c2ccc(F)cc2)s1	-0.4	51.7*	12.6	0.4	.	-3.5
Cc1ccc(C(=O)Nc2ccc(N3CCN(S(C)(=O)=O)CC3)cc2)cc1	-4.7	5.6	-2.0	.	15.4	-0.4
CCCSc1nnc(NC(=O)CSc2sc3c(O)cc(=O)[nH]c3c2C#N)s1	45.2*	1.0	0.0	0.2	-6.9	16.5
Cc1ccc(C(=O)Nc2ccc(N3CCCC3)cc2)cc1	-0.3	43.9*	12.1	0.0	36.0	3.1
COc1ccc(S(=O)(=O)Nc2ccc3c(c2)C(=O)N([C@@H](C)CO)C[C@H](C)[C@@H](CN(C)S(C)(=O)=O)OCCCC[C@@H](C)O3)cc1	3.3	-1.5	.	0.0	.	.
C=CCOc1ccc(/C=C/C(=O)OCC(=O)N2CCN(C(C)=O)CC2)cc1	1.6	0.7	-4.2	0.2	-3.1	-2.9
COc1cccc(C#Cc2ccc3c(c2)[C@H]2[C@H](CCN2C(=O)Cc2ccccc2)[C@H](CO)N3)c1	1.5	.	.	0.0	.	.
NC(=O)N/N=C(/CCCCCC/C(=N\NC(N)=O)c1ccccc1)c1ccccc1	6.4	.	37.2*	0.4	.	0.0
O=C(CSCc1ccccc1)Nc1cccc(F)c1	.	.	62.7*	0.4	95.4*	-2.2
C[C@@H]1CN(C)C(=O)c2ccccc2O[C@H]1CN(C)S(C)(=O)=O	.	.	.	0.3	.	.
COc1ccccc1-c1ccc2c(c1)O[C@@H](CN(C)S(=O)(=O)c1ccc(F)cc1)[C@@H](C)CN([C@H](C)CO)S2(=O)=O	1.0	0.5	.	0.5	.	.
Cc1ccc(SCc2nc(-c3ccccc3)no2)cc1	.	17.6	-1.4	.	-4.9	0.7
O=C(Nc1ccc(C(F)(F)F)cc1)c1ccccc1	-4.3	53.5*	21.2	0.2	99.5*	.
Cc1ccc(NC(=O)N2CCc3ccccc32)cc1C	-0.7	.	-1.0	0.0	36.9	2.3
CO[C@@H]1CN(C)C(=O)c2cc(NC(=O)C3CCOCC3)ccc2OC[C@@H](C)N(S(=O)(=O)c2ccc(Cl)cc2)C[C@H]1C	-0.6	-15.8	.	.	.	.
Cn1c(=NN=Cc2ccccc2OCCO)sc2ccccc21	-5.1	56.5*	43.3*	0.1	.	-0.8
CCN(CC)c1ccc(NC(=O)/C=C\c2ccccc2Cl)cc1	.	37.2	.	.	95.9*	3.6
Cc1cc2c(NC(=O)Nc3ccc(C(F)(F)F)cc3)cccc2nn1	53.8*	.	3.0	0.3	0.9	-4.1
CCOC(=O)N1CCN(C(=O)c2cccc(S(=O)(=O)Nc3ccc(F)cc3)c2)CC1	7.2	.	38.8*	0.6	-4.7	0.8
Cc1cc(N2CCCC2)ccc1NC(=O)COc1ccccc1	-0.5	10.2	-5.3	1.6	-0.7	-2.2
O=C(c1ccc(F)cc1)N1CC(=O)N2[C@H](CO)[C@H](c3ccc(C#CC4CCCCC4)cc3)[C@H]2C1	0.8	.	.	-0.1	.	.

Bioassay records: PubChem BioAssay, Broad Institute
